High-throughput results (PubChem BioAssay)
This is a sample that favours compounds with a hit; in the whole collection about 1.8% have one here.
FLuc stim CS: firefly luciferase counter-screen for stimulation assays; activation factor at 10 µM; ATPlite luciferase biochemical, luminescence, 10 min; 0 = ATP-free wells, 1 = DMSO control; P08659; 200,000 tested, under 10 active;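 active means luciferase activation factor, scaled between plate controls, of at least 2 with compound at 10 µM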
Target sequence (P08659 whole entry, looked up): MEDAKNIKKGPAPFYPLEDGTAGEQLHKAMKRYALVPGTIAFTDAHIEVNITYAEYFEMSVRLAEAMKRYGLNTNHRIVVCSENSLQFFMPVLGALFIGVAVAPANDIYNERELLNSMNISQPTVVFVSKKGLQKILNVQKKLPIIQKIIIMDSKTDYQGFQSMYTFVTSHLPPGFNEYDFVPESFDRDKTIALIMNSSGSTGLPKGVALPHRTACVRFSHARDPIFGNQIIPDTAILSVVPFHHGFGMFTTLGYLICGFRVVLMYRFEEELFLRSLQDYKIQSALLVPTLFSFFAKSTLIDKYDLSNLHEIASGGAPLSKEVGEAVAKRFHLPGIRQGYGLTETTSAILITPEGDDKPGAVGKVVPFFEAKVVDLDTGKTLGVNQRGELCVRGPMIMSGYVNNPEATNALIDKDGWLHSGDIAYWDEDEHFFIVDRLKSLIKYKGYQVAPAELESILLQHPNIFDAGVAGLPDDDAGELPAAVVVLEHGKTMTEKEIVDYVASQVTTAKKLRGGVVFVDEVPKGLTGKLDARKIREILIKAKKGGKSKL
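Assay system: Luciferase/luciferin detection reagent, cell-free biochemical luciferase assay / Also added: ATP substrate / Schedule: 10 min at ambient temperature / Measured by: luminescence measurement of luciferase light output / Benchmarks: low control with PBS replacing ATP, high control enzyme plus ATP without compound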
PPC-1+TRAIL kill: kills PPC-1 cancer cells in the presence of TRAIL; PPC-1 cells + TRAIL, ATPLite viability luminescence; cell killing (% activity), % at 4 µM or 5 µM; 0.41% of 220,000 active;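 active means cell killing above 50% in the first pass at 4 µM, then a duplicate retest at 5 µM averaging 50% or more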;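 further: plate controls were cells with TRAIL plus DMSO for no effect and medium-only wells lacking cells for full effect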
MIN6 prolif-1: inducers of beta-cell replication in MIN6 cells | 0.29% of 330,000 active | proliferation, % at 10 µM | MIN6 cells proliferation, ATPlite luminescence, 48 h; cells starved in 0.2% serum; 100% = growth in 10% serum | AID 2380;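 active means compounds whose signal lies at least 3.5 SD above the mean of all wells on their plate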;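 further: 0% = DMSO-treated cells in low-serum medium and 100% = 10% serum control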
FLuc inhib CS: counter-screen for luciferase assay inhibitors: firefly luciferase inhibition; P08659; ATPLite firefly luciferase biochemical luminescence, 10 min; inhibition, % at 10 µM; 1.5% of 200,000 active;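 active means inhibition above about 50% when tested at 10 µM, limit read from the data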
hiPSC survival: increases survival of single human iPS cells. hiPSC single-cell survival, ATPlite luminescence; 100% = ROCK inhibitor wells, 0% = DMSO. survival enhancement, % at 20 µM. 0.044% of 360,000 active. AID 602274; in the data active means survival enhancement above about 18%;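 further: cells exposed to compounds for 16 hours before the ATP read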
C8 TRAIL sens: caspase-8 TRAIL sensitization | inhibition (viability loss, TRAIL sensitization), % at 10 µM | NB7+C8 cells + TRAIL, ATPlite viability luminescence | 1% of 360,000 active | AID 624354;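 active means compounds causing at least 50% loss of cell viability in the single-dose screen, relative to plate controls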
MIN6 prolif-2: MIN6 beta-cell replication induction, confirmed; shares compounds with MIN6 prolif-1; MIN6 beta-cell proliferation, ATPlite luminescence, 48 h; cells kept in 0.2% serum; scaled between 0.2% and 10% serum; proliferation increase, % at 50 µM; 920 tested, under 10 active;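 active means proliferation increase above 40% at any of the four tested concentrations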
Active calls of the source: *; x = no result given.

SMILES	FLuc stim CS	PPC-1+TRAIL kill	MIN6 prolif-1	FLuc inhib CS	hiPSC survival	C8 TRAIL sens	MIN6 prolif-2
CN(C)C(=O)CSc1nnc2sc3ccccc3n12	1.1	8	-1	-8	1	9	x
Cc1ccc(C2=NNC(C(O)C(O)C(O)CO)S2)cc1 (centres undefined)	1	10	5.8*	4	-2	3	0
COc1cc(/C=N/O)ccc1OCc1ccc(Cl)cc1	0.6	4	-4	43	x	x	x
O=C(O)c1ccccc1C(=O)NNc1cccc(Cl)n1	1	8	-1	0	1	-1	x
CN(C)S(=O)(=O)c1cc([N+](=O)[O-])ccc1N1CCCCCC1	1.1	-6	12*	-10	-2	5	-4
COc1ccc(C(=O)O/N=C(\N)Cc2ccc(Cl)c(Cl)c2)cc1OC	1	0	0	-3	-2	25	x
COc1ccc(OC)c(NC(=O)c2ccccc2NS(=O)(=O)c2cccc3cccnc23)c1	1	13	5.4*	-4	-1	-6	-5
C[C@H](NC(=O)/C=C/[C@H]1O[C@@H](n2ccc(=O)[nH]c2=O)[C@H](O)[C@@H]1O)C(=O)O	x	x	x	x	1	11	x
CCC(C(=O)Nc1cc(C)nn1-c1nc(C)cc(C)n1)c1ccccc1 (centres undefined)	1	14	6.1*	0	0	-4	-6
CC1=NCC(C)c2c1[nH]c1ccccc21 (centres undefined)	1.1	-5	7.0*	-6	-4	1	-1
O=C1NC2(CCCCC2)C(=O)N1c1ccc(Cl)cc1	x	x	8.4*	x	0	-14	2
O=C1CCCN1c1ccc(Br)cc1	1.1	6	7.2*	-7	2	-6	-2
CCOc1ncccc1C(=O)Nc1ccc(C)cn1	x	x	11*	x	0	15	2
COc1ccc(Cl)cc1NC(=O)c1cc(-c2ccccc2O)n[nH]1	1	35	1	2	-1	15	x
CCOc1ccc(C(=O)N/N=C/c2ccc(SC)cc2)cc1	1	18	2	-4	1	5	x
c1cncc(CNc2ncnc3ccc(-c4ccoc4)cc23)c1	x	x	16*	x	1	17	1
Cc1ccc(NC(=O)c2cccnc2)cc1S(=O)(=O)N1CCOCC1	x	x	-4	x	0	-9	x
Cc1cc(C(=O)CSc2nnc(-c3ccccc3)n2-c2ccccc2)c(C)n1-c1ncn[nH]1	1	33	6.9*	-5	2	-14	-4
CC(NNC(=S)N1CCCCCC1)c1ccc2ccccc2n1 (centres undefined)	x	x	x	x	4	-7	x
COc1cccc(CNC(=O)CCC2CCCN(Cc3ccc4c(c3)CCO4)C2)c1 (centres undefined)	x	-6	0	x	0	-1	x
CCN(CC)c1cnn(C/C(=N\OC)c2ccc(Cl)cc2)c(=O)c1Br	1	-7	7.5*	-3	0	4	-6
CN(c1nc2nonc2nc1NC1CC1)C1CCOC1 (centres undefined)	1.1	9	7.6*	-8	3	-5	-1
Cc1cccc(NC(=S)NC(C)(C)CC(C)(C)C)c1	1.1	15	-5	-6	-2	-13	x
O=C(Nc1ccn(Cc2ccc(Cl)cc2)n1)c1ccccc1	0.7	21	-5	25	0	-6	x
Cc1cc(C)c(C#N)c(SCC(=O)N(CCC#N)c2ccc3c(c2)OCCO3)n1	x	x	8	x	0	-7	x
SMILES	FLuc stim CS	PPC-1+TRAIL kill	MIN6 prolif-1	FLuc inhib CS	hiPSC survival	C8 TRAIL sens	MIN6 prolif-2
CCOC(=O)c1ccc(NC(=S)Nc2ccc(Br)cc2N)cc1	x	x	0	x	0	-12	x
COc1ccc(C)cc1NC(=O)COC(=O)CCC(=O)c1cccs1	x	x	1	x	-4	-13	x
CCOC(=O)c1cc2c(=O)n3cccc(C)c3nc2n(CC2CCCO2)c1=NC(C)=O (centres undefined)	x	x	9.6*	x	-2	2	1
O=C(Nc1ccc(N2CCN(C(=O)c3cccs3)CC2)cc1)c1ccco1	x	x	3	x	0	14	x
CN(C)C/C=C(\c1ccc(Br)cc1)c1cccnc1	x	x	-4	x	3	-8	x
N#Cc1ccc(OCC(=O)NCC2COc3ccccc3O2)cc1 (centres undefined)	x	x	11*	x	0	-7	-1
O=C(O)c1ccc2c(=O)n3c(nc2c1)/C(=C/c1ccc(Cl)c(Cl)c1)CC3	x	x	-5	x	0	-16	x
Nc1c(-c2ccc(Cl)cc2)cnn1-c1ccccc1	x	x	-5	x	-1	41	x
CCCCCOC(=O)Cn1c(N2CCCCCC2)nc2c1c(=O)[nH]c(=O)n2C	1	7	9.2*	-4	-1	-9	-5
CCOC(=O)/C(C(=O)Nc1ccccc1Br)=C1/NC(C)(C)Cc2ccccc21	1.1	16	0.0*	-7	-2	-23	-6
Cc1ccccc1OCC(=O)NC1CCCCCCC1	x	x	6.0*	x	0	7	-6
COc1cc(C(=O)N2CCCC(C)(C(=O)NS(=O)(=O)C3CC3)C2)cc(OC)c1OC (centres undefined)	x	x	x	x	0	-16	x
COc1ccc(Nc2nc(-c3ccccc3)nc3ccccc23)cc1	x	x	-6	x	0	7	x
CCc1ccccc1N(C(=O)c1snc(C(N)=O)c1N)C(C(=O)NCC1CCCO1)c1ccc(N(C)C)cc1 (centres undefined)	x	x	8.7*	x	0	0	-1
COC(=O)c1cnc(N2CCCN(S(=O)(=O)c3ccccc3)CC2)nc1C(F)(F)F	x	2	-3	x	0	5	x
COC(=O)N1C(=O)[C@@](CC(C)C)(c2ccccc2)N1C(=O)OC	x	x	17*	x	x	x	-6
COc1cccc(COc2nc3c(c(=O)n(C)c(=O)n3C)n2C)c1	1	-5	2	3	1	36	x
CC(=O)c1cccc(NC(=O)COC(=O)Cn2cnc3ccccc32)c1	x	x	5	x	0	3	x
COc1ccc(-c2noc(COc3ccc4c(c3)OCO4)n2)cc1OC	0.9	27	11*	6	1	-6	1
CC(C)c1c(C(=O)N/N=C/C=C/c2ccccc2)nnn1-c1nonc1N	x	x	12*	x	-1	-2	-6
C[C@@H]1C[C@@H]2OC(=O)[C@]3(C)[C@H]2[C@@H](OC3(C)O)[C@]2(C)C(=O)CC[C@H]12 (some centres undefined)	x	8	11*	x	x	x	0
Cc1cc(C)c(C#N)c(SCc2ccc(C#N)cc2)n1	1.1	-2	12*	-6	2	5	-2
